Legend:
A-375 [1] = experiment: Cellular uptake in human A375 cells after 2 mins by gamma-counter; assay type: ADME, cell-based; details: a-375, 2 min
Method in brief: (§1)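 A375 cells grown in RPMI-1640 with 10% FBS and 2 mM L-glutamine; 2.5×10^5 seeded per well overnight, counts done in triplicate. After a warm PBS wash, cells got 0.37 MBq tracer in 500 μL PBS at 37 °C. Stopped with ice-cold PBS wash, lysed in 0.2 N NaOH, counted in a γ-counter. Decay-corrected % applied dose per 10^5 cells, mean ± SD, n = 3.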

[2] = Metabolic stability in human A375 cells xenografted in BALB/c nude mouse assessed as radioactivity after 0.25 by HPLC analysis; assay type: ADME, cell-based, A-375; details: in vivo
Method in brief: (§2)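 A375-tumored Balb/c nude mice received 18-20 MBq tracer iv. Plasma and urine were spiked with unlabeled FPHCys and KF and injected directly; tissues were sonicated in saline with carrier and centrifuged at 6000g. Radio-HPLC on C18 with methanol/phosphate buffer pH 6 gave intact fraction as authentic peak over total activity, at 0.25, 1 and 2 h.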

[3] = Metabolic stability in urine of BALB/c nude mouse xenografted with human A375 cells assessed as radioactivity after 2 hrs by HPLC analysis; assay type: ADME, tissue-based, A-375; details: in vivo; method in brief: as §2
A-375 [4] = experiment: Cellular uptake in human A375 cells after 15 mins by gamma-counter; assay type: ADME, cell-based; details: a-375, 0.25 h; method in brief: as §1
A-375 [5] = experiment: Cellular uptake in human A375 cells after 15 to 60 mins by gamma-counter; assay type: ADME, cell-based; method in brief: as §1

| SMILES | Drug uptake (A-375 [1]) [%] | Stability [2] [%] | Stability [3] [%] | Drug uptake (A-375 [4]) | Drug uptake (A-375 [5]) |
| --- | --- | --- | --- | --- | --- |
| Cl.N[C@@H](CCSCCC[18F])C(=O)O | > 50 | 90 | < 4 | – | – |
| Cl.N[C@H](CCSCCC[18F])C(=O)O | – | – | – | Active | Active |
